Measured values: ChEMBL document CHEMBL1144700, “Synthesis of new N-phenylpyrazole derivatives with potent antimicrobial activity” (2008)
Converted amounts (≈) assume the structure as drawn.

What was measured:
Assay type in all cases: functional
Candida albicans = assay: Antifungal activity against Candida albicans after 24 hrs by agar diffusion test
Outline: (§1)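 Disc diffusion: organism culture swabbed dry onto prepared agar plates; sterile 9.6 mm discs soaked in compound solution (stock 0.5 g in 10 ml DMF), dried and laid on the inoculated surface. Standard antimicrobial disc placed at the plate centre. Incubation at 37 °C for 24 h.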

Aspergillus fumigatus [1] = assay: Antifungal activity against Aspergillus fumigatus after 24 hrs by agar diffusion test; outline: as §1
Staphylococcus aureus = assay: Antibacterial activity against Staphylococcus aureus after 24 hrs by agar diffusion test; outline: as §1
Pseudomonas aeruginosa = assay: Antibacterial activity against Pseudomonas aeruginosa after 24 hrs by agar diffusion test; outline: as §1
Aspergillus fumigatus [2] = assay: Antifungal activity against Aspergillus fumigatus after 72 hrs
Outline: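 Microwell growth assay with conidia from 48 h Sabouraud agar cultures, final 5 × 10³ conidia per well. Medium-only and fluconazole-range controls included. Incubated at 23 °C for 72 h with growth checked every 24 h, then read as absorbance at 620 nm. Each concentration run in triplicate and the experiment repeated three times.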

Row | Structure (SMILES) | inhibition zone (IZ) (Candida albicans) | inhibition zone (IZ) (Aspergillus fumigatus [1]) | inhibition zone (IZ) (Staphylococcus aureus) | inhibition zone (IZ) (Pseudomonas aeruginosa) | MIC (Aspergillus fumigatus [2])
1 | Cc1c(-c2csc(N)n2)c(C(=O)Nc2ccccc2)nn1-c1ccccc1 | 13 mm/mg | 0 mm/mg | 13 mm/mg | 18 mm/mg | –
2 | Cc1c(-c2ccccc2)nn2c(-c3c(C(=O)Nc4ccccc4)nn(-c4ccccc4)c3C)ccnc12 | 10 mm/mg | 0 mm/mg | 8 mm/mg | 0 mm/mg | –
3 | Cc1c(-c2cnc3sc4ccccc4n23)c(C(=O)Nc2ccccc2)nn1-c1ccccc1 | 12 mm/mg | 0 mm/mg | 12 mm/mg | 10 mm/mg | –
4 | Cc1c(-c2ccon2)c(C(=O)Nc2ccccc2)nn1-c1ccccc1 | 13 mm/mg | 0 mm/mg | 13 mm/mg | 13 mm/mg | –
5 | Cc1c(-c2cc[nH]n2)c(C(=O)Nc2ccccc2)nn1-c1ccccc1 | 12 mm/mg | 0 mm/mg | 13 mm/mg | 13 mm/mg | –
6 | Cc1c(C(=O)CBr)c(C(=O)Nc2ccccc2)nn1-c1ccccc1 | 16 mm/mg | 12 mm/mg | 18 mm/mg | 20 mm/mg | 25 µg/mL (≈ 62.8 µM)
7 | Cc1c(-c2cnc3ccccc3n2)c(C(=O)Nc2ccccc2)nn1-c1ccccc1 | 10 mm/mg | 0 mm/mg | 11 mm/mg | 10 mm/mg | –
8 | Cc1c(C(=O)/C=C/NNC(N)=S)c(C(=O)Nc2ccccc2)nn1-c1ccccc1 | 12 mm/mg | 0 mm/mg | 10 mm/mg | 8 mm/mg | –
9 | Cc1c(C(=O)CC2C(=O)CC(C)(C)CC2=O)c(C(=O)Nc2ccccc2)nn1-c1ccccc1 | 10 mm/mg | 0 mm/mg | 11 mm/mg | 0 mm/mg | –
10 | Cc1c(C(=O)/C=C/N(C)C)c(C(=O)Nc2ccccc2)nn1-c1ccccc1 | 15 mm/mg | 0 mm/mg | 14 mm/mg | 14 mm/mg | –
11 | Cc1c(-c2ccc(Cl)cc2)nn2c(-c3c(C(=O)Nc4ccccc4)nn(-c4ccccc4)c3C)ccnc12 | 10 mm/mg | 0 mm/mg | 10 mm/mg | 0 mm/mg | –
12 | Cc1c(-c2ccnc3nncn23)c(C(=O)Nc2ccccc2)nn1-c1ccccc1 | 12 mm/mg | 0 mm/mg | 13 mm/mg | 13 mm/mg | –
13 | CC(=O)c1c(C(=O)Nc2ccccc2)nn(-c2ccccc2)c1C | 15 mm/mg | 0 mm/mg | 21 mm/mg | 17 mm/mg | –
14 | C[C@@H]1[C@H](O)[C@@H](C)/C=C/C=C/C=C/C=C/C=C/C=C/C=C/[C@H](O[C@@H]2O[C@H](C)[C@@H](O)[C@H](N)[C@@H]2O)C[C@@H]2O[C@](O)(C[C@@H](O)C[C@@H](O)[C@H](O)CC[C@@H](O)C[C@@H](O)CC(=O)O[C@H]1C)C[C@H](O)[C@H]2C(=O)O [AMPHOTERICIN B] | – | – | – | – | 11 µg/mL (≈ 11.9 µM)
15 | O=C(N[C@H](CO)[C@H](O)c1ccc([N+](=O)[O-])cc1)C(Cl)Cl [CHLORAMPHENICOL] | – | – | 21 mm/mg | 20 mm/mg | –
16 | Clc1ccc(COC(Cn2ccnc2)c2ccc(Cl)cc2Cl)c(Cl)c1 (centres undefined) [MICONAZOLE] | – | – | – | – | 27.5 µg/mL (≈ 66.1 µM)
17 | CN(C/C=C/C#CC(C)(C)C)Cc1cccc2ccccc12 [TERBINAFINE] | 10 mm/mg | 10 mm/mg | – | – | –
